≈ marks a conversion by molar mass, not a printed value.
Assays:
Enterococcus [1] = assay: Ratio of kcat to Km of Enterococcus APH(3')-3a
Escherichia coli [2] = assay: Antibacterial activity against aminoglycoside-susceptible Escherichia coli TG1 after 12 to 18 hrs; assay type: functional
How it was run: (§1)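 Broth microdilution. Bacterial suspension adjusted with broth to absorbance 0.08–0.1 at 625 nm, diluted further in broth, and mixed in wells with 2-fold serial dilutions of compound. Plates incubated at 35°C for 12–18 h. MIC is the lowest concentration inhibiting growth; each determination repeated at least three times.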

Escherichia coli [3] = assay: Antibacterial activity against Escherichia coli TG1 pET28a plasmid encoded for APH(3')-3a after 12 to 18 hrs; assay type: functional; how it was run: as §1
Escherichia coli [4] = assay: Antibacterial activity against Escherichia coli TG1 pSF815 plasmid encoded for AAC(6')/APH(2') after 12 to 18 hrs; assay type: functional; how it was run: as §1
Enterococcus [5] = assay: Activity of Enterococcus APH(3')-3a
Staphylococcus aureus = assay: Antibacterial activity against aminoglycoside-susceptible Staphylococcus aureus ATCC 25923 after 12 to 18 hrs; assay type: functional; how it was run: as §1
Escherichia coli [6] = assay: Antibacterial activity against Escherichia coli TG1 pTZ19U-3 plasmid encoded for APH(3')-1 after 12 to 18 hrs; assay type: functional; how it was run: as §1
Escherichia coli [7] = assay: Antibacterial activity against aminoglycoside-susceptible Escherichia coli ATCC 25922 after 12 to 18 hrs; assay type: functional; how it was run: as §1

Compound	kcat/Km (Enterococcus [1]) [×10⁴ /M/s]	MIC (Escherichia coli [2]) [µg/mL]	MIC (Escherichia coli [3]) [µg/mL]	MIC (Escherichia coli [4]) [µg/mL]	Km (Enterococcus [5]) [µM]	Vmax (Enterococcus [5]) [µmol/min/mg]	kcat (Enterococcus [5]) [s⁻¹]	MIC (Staphylococcus aureus) [µg/mL]	MIC (Escherichia coli [6]) [µg/mL]	MIC (Escherichia coli [7]) [µg/mL]
NC[C@@H]1O[C@H](O[C@H]2[C@@H](O)[C@H](O[C@@H]3[C@@H](O)[C@H](N)C[C@H](N)[C@H]3O[C@H]3O[C@H](CN)[C@@H](O)[C@H](O)[C@H]3N)O[C@@H]2CNC(=O)c2cc(-c3ccccc3)nc3ccccc23)[C@H](N)[C@@H](O)[C@@H]1O	0.048	8 (≈ 9.47 µM)	32 (≈ 37.9 µM)	16 (≈ 18.9 µM)	400	0.38	0.19	4 (≈ 4.73 µM)	≥ 2000	8 (≈ 9.47 µM)
NC[C@@H]1O[C@H](O[C@H]2[C@@H](O)[C@H](O[C@@H]3[C@@H](O)[C@H](N)C[C@H](N)[C@H]3O[C@H]3O[C@H](CN)[C@@H](O)[C@H](O)[C@H]3N)O[C@@H]2Cn2cc(CNC(=O)C3CCNCC3)nn2)[C@H](N)[C@@H](O)[C@@H]1O	0.12	16 (≈ 19.9 µM)	64 (≈ 79.4 µM)	32 (≈ 39.7 µM)	171	0.41	0.21	4 (≈ 4.96 µM)	≥ 2000	16 (≈ 19.9 µM)
NC[C@@H]1O[C@H](O[C@H]2[C@@H](O)[C@H](O[C@@H]3[C@@H](O)[C@H](N)C[C@H](N)[C@H]3O[C@H]3O[C@H](CN)[C@@H](O)[C@H](O)[C@H]3N)O[C@@H]2Cn2cc(C3CCCCN3)nn2)[C@H](N)[C@@H](O)[C@@H]1O (stereo not given in full)	0.18	16 (≈ 21.4 µM)	125 (≈ 167 µM)	16 (≈ 21.4 µM)	150	0.54	0.27	2 (≈ 2.67 µM)	≥ 2000	8 (≈ 10.7 µM)
NC[C@@H]1O[C@H](O[C@H]2[C@@H](O)[C@H](O[C@@H]3[C@@H](O)[C@H](N)C[C@H](N)[C@H]3O[C@H]3O[C@H](CN)[C@@H](O)[C@H](O)[C@H]3N)O[C@@H]2CNC(=O)[C@H](N)CO)[C@H](N)[C@@H](O)[C@@H]1O	0.82	8 (≈ 11.4 µM)	64 (≈ 91.3 µM)	16 (≈ 22.8 µM)	57	0.93	0.47	1 (≈ 1.43 µM)	≥ 2000	8 (≈ 11.4 µM)
NC[C@@H]1O[C@@H](O[C@H]2[C@H](O)[C@@H](O[C@H]3O[C@H](CO)[C@@H](O)[C@H](N)[C@H]3O)[C@H](N)C[C@@H]2N)[C@@H](O)[C@H](O)[C@H]1O [KANAMYCIN A]	42.4	–	125 (≈ 258 µM)	–	8.2	6.96	3.48	–	–	–
CNCc1cn(C[C@H]2O[C@@H](O[C@@H]3[C@@H](O)[C@H](N)C[C@H](N)[C@H]3O[C@H]3O[C@H](CN)[C@@H](O)[C@H](O)[C@H]3N)[C@H](O)[C@@H]2O[C@H]2O[C@@H](CN)[C@@H](O)[C@H](O)[C@H]2N)nn1	0.36	16 (≈ 22.6 µM)	125 (≈ 176 µM)	16 (≈ 22.6 µM)	100	0.72	0.36	1 (≈ 1.41 µM)	≥ 2000	8 (≈ 11.3 µM)
NC[C@@H]1O[C@H](O[C@H]2[C@@H](O)[C@H](O[C@@H]3[C@@H](O)[C@H](N)C[C@H](N)[C@H]3O[C@H]3O[C@H](CN)[C@@H](O)[C@H](O)[C@H]3N)O[C@@H]2CNC(=O)CCC(=O)O)[C@H](N)[C@@H](O)[C@@H]1O	0.81	32 (≈ 44.8 µM)	250 (≈ 350 µM)	64 (≈ 89.7 µM)	53	0.86	0.43	8 (≈ 11.2 µM)	≥ 2000	64 (≈ 89.7 µM)
NC[C@@H]1O[C@H](O[C@H]2[C@@H](O)[C@H](O[C@@H]3[C@@H](O)[C@H](N)C[C@H](N)[C@H]3O[C@H]3O[C@H](CN)[C@@H](O)[C@H](O)[C@H]3N)O[C@@H]2CNC(=O)[C@@H](N)Cc2c[nH]c3ccccc23)[C@H](N)[C@@H](O)[C@@H]1O	0.1	8 (≈ 10 µM)	64 (≈ 80 µM)	16 (≈ 20 µM)	322	0.57	0.29	2 (≈ 2.5 µM)	≥ 2000	16 (≈ 20 µM)
CCCCCCc1cn(C[C@H]2O[C@@H](O[C@@H]3[C@@H](O)[C@H](N)C[C@H](N)[C@H]3O[C@H]3O[C@H](CN)[C@@H](O)[C@H](O)[C@H]3N)[C@H](O)[C@@H]2O[C@H]2O[C@@H](CN)[C@@H](O)[C@H](O)[C@H]2N)nn1	0.3	8 (≈ 10.7 µM)	32 (≈ 42.7 µM)	16 (≈ 21.3 µM)	127	0.75	0.38	4 (≈ 5.33 µM)	500 (≈ 667 µM)	32 (≈ 42.7 µM)
C[C@H](N)C(=O)NC[C@H]1O[C@@H](O[C@@H]2[C@@H](O)[C@H](N)C[C@H](N)[C@H]2O[C@H]2O[C@H](CN)[C@@H](O)[C@H](O)[C@H]2N)[C@H](O)[C@@H]1O[C@H]1O[C@@H](CN)[C@@H](O)[C@H](O)[C@H]1N	0.75	8 (≈ 11.7 µM)	64 (≈ 93.5 µM)	16 (≈ 23.4 µM)	60	0.9	0.45	0.5 (≈ 0.73 µM)	≥ 2000	8 (≈ 11.7 µM)
NC[C@@H]1O[C@H](O[C@H]2[C@@H](O)[C@H](O[C@@H]3[C@@H](O)[C@H](N)C[C@H](N)[C@H]3O[C@H]3O[C@H](CN)[C@@H](O)[C@H](O)[C@H]3N)O[C@@H]2Cn2cc(CNC(=O)c3cc(-c4ccccc4)nc4ccccc34)nn2)[C@H](N)[C@@H](O)[C@@H]1O	0.037	8 (≈ 8.64 µM)	16 (≈ 17.3 µM)	32 (≈ 34.6 µM)	410	0.3	0.15	8 (≈ 8.64 µM)	500 (≈ 540 µM)	32 (≈ 34.6 µM)
NCCCC[C@H](N)C(=O)NC[C@H]1O[C@@H](O[C@@H]2[C@@H](O)[C@H](N)C[C@H](N)[C@H]2O[C@H]2O[C@H](CN)[C@@H](O)[C@H](O)[C@H]2N)[C@H](O)[C@@H]1O[C@H]1O[C@@H](CN)[C@@H](O)[C@H](O)[C@H]1N	0.51	16 (≈ 21.6 µM)	32 (≈ 43.1 µM)	32 (≈ 43.1 µM)	78	0.79	0.4	2 (≈ 2.7 µM)	125 (≈ 168 µM)	16 (≈ 21.6 µM)
NCc1cn(C[C@H]2O[C@@H](O[C@@H]3[C@@H](O)[C@H](N)C[C@H](N)[C@H]3O[C@H]3O[C@H](CN)[C@@H](O)[C@H](O)[C@H]3N)[C@H](O)[C@@H]2O[C@H]2O[C@@H](CN)[C@@H](O)[C@H](O)[C@H]2N)nn1	0.3	16 (≈ 23 µM)	64 (≈ 92.1 µM)	16 (≈ 23 µM)	111	0.68	0.34	1 (≈ 1.44 µM)	1000 (≈ 1440 µM)	8 (≈ 11.5 µM)
CCCCCCC(=O)NC[C@H]1O[C@@H](O[C@@H]2[C@@H](O)[C@H](N)C[C@H](N)[C@H]2O[C@H]2O[C@H](CN)[C@@H](O)[C@H](O)[C@H]2N)[C@H](O)[C@@H]1O[C@H]1O[C@@H](CN)[C@@H](O)[C@H](O)[C@H]1N	1	8 (≈ 11 µM)	64 (≈ 88.2 µM)	16 (≈ 22 µM)	48	0.95	0.48	4 (≈ 5.51 µM)	≥ 2000	16 (≈ 22 µM)
NC[C@@H]1O[C@H](O[C@H]2[C@@H](O)[C@H](O[C@@H]3[C@@H](O)[C@H](N)C[C@H](N)[C@H]3O[C@H]3O[C@H](CN)[C@@H](O)[C@H](O)[C@H]3N)O[C@@H]2CNC(=O)CCC(=O)NC[C@H]2O[C@@H](O[C@@H]3[C@@H](O)[C@H](N)C[C@H](N)[C@H]3O[C@H]3O[C@H](CN)[C@@H](O)[C@H](O)[C@H]3N)[C@H](O)[C@@H]2O[C@H]2O[C@@H](CN)[C@@H](O)[C@H](O)[C@H]2N)[C@H](N)[C@@H](O)[C@@H]1O	< 0.01	8 (≈ 6.11 µM)	64 (≈ 48.9 µM)	16 (≈ 12.2 µM)	> 500	< 0.1	< 0.05	2 (≈ 1.53 µM)	500 (≈ 382 µM)	32 (≈ 24.4 µM)
NC[C@@H]1O[C@H](O[C@H]2[C@@H](O)[C@H](O[C@@H]3[C@@H](O)[C@H](N)C[C@H](N)[C@H]3O[C@H]3O[C@H](CN)[C@@H](O)[C@H](O)[C@H]3N)O[C@@H]2CNC(=O)[C@@H]2CCCN2)[C@H](N)[C@@H](O)[C@@H]1O	0.4	16 (≈ 22.5 µM)	64 (≈ 90 µM)	16 (≈ 22.5 µM)	80	0.63	0.32	0.5 (≈ 0.703 µM)	≥ 2000	16 (≈ 22.5 µM)
NCCCC[C@@H](N)C(=O)NC[C@H]1O[C@@H](O[C@@H]2[C@@H](O)[C@H](N)C[C@H](N)[C@H]2O[C@H]2O[C@H](CN)[C@@H](O)[C@H](O)[C@H]2N)[C@H](O)[C@@H]1O[C@H]1O[C@@H](CN)[C@@H](O)[C@H](O)[C@H]1N	0.47	16 (≈ 21.6 µM)	64 (≈ 86.3 µM)	64 (≈ 86.3 µM)	75	0.7	0.35	1 (≈ 1.35 µM)	≥ 2000	32 (≈ 43.1 µM)
C[C@@H](N)C(=O)NC[C@H]1O[C@@H](O[C@@H]2[C@@H](O)[C@H](N)C[C@H](N)[C@H]2O[C@H]2O[C@H](CN)[C@@H](O)[C@H](O)[C@H]2N)[C@H](O)[C@@H]1O[C@H]1O[C@@H](CN)[C@@H](O)[C@H](O)[C@H]1N	0.65	16 (≈ 23.4 µM)	64 (≈ 93.5 µM)	16 (≈ 23.4 µM)	63	0.82	0.41	1 (≈ 1.46 µM)	≥ 2000	16 (≈ 23.4 µM)
